Experimental data from ChEMBL document CHEMBL1152455, “Ribosome protection prevents azithromycin-mediated quorum-sensing modulation and stationary-phase killing of Pseudomonas aeruginosa” (2007).
Activity calls are given as the source filed them. The rule behind the calls is not given here.

Tests used:
Pseudomonas aeruginosa [1] = assay: Inhibition of rhamnolipid production in Pseudomonas aeruginosa PT1300 harboring vector pEX1.8 up to 50 ug/ml incubated for 24 hrs at 37 degC further 24 hrs at 25 degC; assay type: functional, organism-based
Outline: (§1)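 SW plates (M9 with 0.1% glutamate replacing NH4Cl, 0.2% glucose, 1 mM MgSO4) carried an azithromycin gradient of 0–50 μg/ml. Three-μl droplets of about 10^6 CFU were spotted at equal spacing. Plates were incubated 24 h at 37°C, then 24 h at 25°C.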

Pseudomonas aeruginosa [2] = assay: Inhibition of rhamnolipid production in azithromycin-hypersusceptible Pseudomonas aeruginosa 11B harboring mexX deletion mutant incubated for 24 hrs at 37 degC further 24 hrs at 25 degC; assay type: functional, organism-based; outline: as §1
Pseudomonas aeruginosa [3] = assay: Inhibition of rhamnolipid production in Pseudomonas aeruginosa 12B overexpressing mexXY incubated for 24 hrs at 37 degC further 24 hrs at 25 degC; assay type: functional, organism-based; outline: as §1
Pseudomonas aeruginosa [4] = assay: Inhibition of elastase production in Pseudomonas aeruginosa PT1300 harboring vector pEX1.8 after 18 hrs by elastin Congo red assay; assay type: functional, organism-based
Outline: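 Cultures grew 7 h in Pseudomonas broth. Supernatant was mixed with excess elastin Congo red (4 mg/ml) in 0.1 M Tris pH 7.4, 1 mM CaCl2 and held 18 h at 37°C. After centrifugation, A495 was read and expressed as OD495/OD600 of the culture. Values are means ± standard deviations of five independent experiments.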

Pseudomonas aeruginosa [5] = assay: Inhibition of swarming motility of Pseudomonas aeruginosa PT1300 harboring vector pEX1.8 at 2 ug/ml after 18 hrs; assay type: functional, organism-based
Outline: (§2)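 Swarm plates were 0.5% agar M9 with 0.2% glucose, 1 mM MgSO4 and 0.05% glutamate as nitrogen source, containing azithromycin. Three μl of overnight LB culture was spotted, and plates were read after 18 h at 37°C.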

Pseudomonas aeruginosa [6] = assay: Inhibition of swarming motility of Pseudomonas aeruginosa PT1308 expressing Clostridium perfringens 23S rRNA methylase ErmBP at 2 ug/ml after 18 hrs; assay type: functional, organism-based; outline: as §2
Pseudomonas aeruginosa [7] = assay: Bactericidal activity against stationary-phase Pseudomonas aeruginosa PT1300 culture harboring vector pEX1.8 after 20 to 22 hrs by plating serial dilution method; assay type: functional, organism-based
Outline: (§3)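 Overnight LB cultures (with carbenicillin 100 μg/ml or gentamicin 15 μg/ml for plasmid strains) were diluted to OD600 0.05 in antibiotic-free LB and grown at 37°C to stationary phase. Azithromycin was added to 2-ml aliquots at similar cell densities, and incubation continued 20–22 h at 37°C. Viable counts came from serial dilutions plated on LB agar.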

Pseudomonas aeruginosa [8] = assay: Bactericidal activity against stationary-phase Pseudomonas aeruginosa PT1308 culture expressing Clostridium perfringens 23S rRNA methylase ErmBP assessed as effect on cell viability at 1 to 16 ug/ml after 22 hrs by plating serial dilution method; assay type: functional, organism-based; outline: as §3
Pseudomonas aeruginosa [9] = assay: Bactericidal activity against stationary-phase Pseudomonas aeruginosa PT1300 culture harboring vector pEX1.8 at 1 to 16 ug/ml after 22 hrs by plating serial dilution method in presence of 1 mM Mg2+; assay type: functional, organism-based
Outline: (§4)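 Stationary-phase LB cultures of PT1300 or PT1308 received azithromycin plus 1 mM MgSO4, then 22 h at 37°C. Viable counts came from serial dilutions plated on LB agar. Values are means ± standard deviations of three independent experiments.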

Pseudomonas aeruginosa [10] = assay: Bactericidal activity against stationary-phase Pseudomonas aeruginosa PT1308 culture expressing Clostridium perfringens 23S rRNA methylase ErmBP at 1 to 16 ug/ml after 22 hrs by plating serial dilution method in presence of 1 mM Mg2+; assay type: functional, organism-based; outline: as §4
Pseudomonas aeruginosa [11] = assay: Bactericidal activity against Pseudomonas aeruginosa PT1323 harboring rhlAB-encoding pAKRHL at 2 to 18 ug/ml after 22 hrs by plating serial dilution method; assay type: functional; outline: as §3
Pseudomonas aeruginosa [12] = assay: Bactericidal activity against Pseudomonas aeruginosa PT1332 rhlA mutant harboring vector pAK1900 at 2 to 18 ug/ml after 22 hrs by plating serial dilution method; assay type: functional; outline: as §3
Pseudomonas aeruginosa [13] = assay: Inhibition of rhamnolipid production in Pseudomonas aeruginosa PT1323 harboring pAKRHL expressing rhlAB gene up to 50 ug/ml incubated for 24 hrs at 37 deg C further 24 hrs at 25 deg C; assay type: functional, organism-based; outline: as §1
Pseudomonas aeruginosa [14] = assay: Antimicrobial activity against exponential-phase Pseudomonas aeruginosa PT1323 cultures harboring mutation in bacterial rhlA protein and expressing rhamnosyltransferase rhlAB gene at 1 mg/ml after 18 hrs by susceptibility assay; assay type: functional, organism-based
Outline: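 LB agar plates with an azithromycin gradient (maximal 1 mg/ml) were streaked with each strain. Plates were read after 18 h at 37°C.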

[15] = Ratio of bactericidal activity against Pseudomonas aeruginosa PT712 harboring mutation in bacterial rhlA protein to bactericidal activity against wild type Pseudomonas aeruginosa PAO1 PT5; assay type: functional; outline: as §3

With `CC[C@H]1OC(=O)[C@H](C)[C@@H](O[C@H]2C[C@@](C)(OC)[C@@H](O)[C@H](C)O2)[C@H](C)[C@@H](O[C@@H]2O[C@H](C)C[C@H](N(C)C)[C@H]2O)[C@](C)(O)C[C@@H](C)CN(C)[C@H](C)[C@@H](O)[C@]1(C)O` [AZITHROMYCIN] the inhibition (Pseudomonas aeruginosa [1]) was “Active”, the inhibition (Pseudomonas aeruginosa [2]) was “Active” and the inhibition (Pseudomonas aeruginosa [3]) was “inactive”. The inhibition (Pseudomonas aeruginosa [4]) was “Dose-dependent effect”, the inhibition (Pseudomonas aeruginosa [5]) was “Active” and the inhibition (Pseudomonas aeruginosa [6]) was “inactive”. For the same molecule, the Activity (Pseudomonas aeruginosa [7]) was “Dose-dependent effect”, the Activity (Pseudomonas aeruginosa [8]) was “inactive” and the Activity (Pseudomonas aeruginosa [9]) was “inactive”. The Activity (Pseudomonas aeruginosa [10]) was “inactive”, the Activity (Pseudomonas aeruginosa [11]) was 4 and the Activity (Pseudomonas aeruginosa [12]) was 1. For the same molecule, the inhibition (Pseudomonas aeruginosa [13]) was “inactive”, the Activity (Pseudomonas aeruginosa [14]) was “inactive” and the Ratio [15] was 1000.
